Screening results as filed in PubChem BioAssay.
Sampled rows, rich in hits. Any-hit rate of the full collection: about 12%.
RAM network inh: inhibitors of the yeast RAM network; inhibition, % at 50 µM; 190,000 tested, 1.8% active; S. cerevisiae dse1pr::URA3 reporter, 5-FOA growth OD615, 2 d; analog-sensitive cbk1-as2 kinase mutant strain; AID 868;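 active = inhibition above a set limit, 3 SD over mean compound inhibition, cut at about 8.4% in these data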;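 also: 0% = DMSO-only wells with no growth and 100% = 10 µM 1-NA-PP1 full growth; inhibition rescues growth on 5-FOA so higher OD means more RAM inhibition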
ABCB1 block: human ABCB1 inhibition, ABCG2 as counter-screen. P08183. CCRF-Adr cells, JC-1 efflux, flow cytometry. inhibition, % at 6.6 µM. 190,000 tested, 0.067% active; in the data active = inhibition above about 40%;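 also: 0% = vehicle and 100% = reference inhibitor; higher value means more JC-1 retained so stronger ABCB1 efflux block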
WT yeast gro inh: growth inhibition of WT yeast, mitochondrial fusion screen | mitochondrial fusion phenotypic screen, WT strain | inhibition, % at 10 µM | 190,000 tested, 2.1% active; in the data active = inhibition above about 58%; tested in S. cerevisiae
ABCG2 inh: human ABCG2 inhibition, ABCB1 as counter-screen; Q9UNQ0; IgMXP3 cells, JC-1 efflux, flow cytometry; inhibition, % at 6.6 µM; 190,000 tested, 0.1% active;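 active = inhibition above 80%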;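 also: 0% = DMSO and 100% = nicardipine control wells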
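Test system: IgMXP3 cells (ABCG2) mixed with DDAO far-red-labelled CCRF-Adr cells (ABCB1). Reagent: JC-1 transporter substrate. Compound dosing: single test compound dose, 6.6 µM final. Times: 10 min compound exposure, 25 °C. Detection: flow cytometry of retained JC-1 fluorescence. Read-out basis: efflux inhibition in percent versus controls. Controls: nicardipine and DMSO wells.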
Lmaj promast: inhibitors of Leishmania major promastigote growth; Leishmania major promastigotes, resazurin fluorescence viability; inhibition, % at 10 µM; 200,000 tested, 9% active; in the data active = inhibition above about 50%;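 also: promastigotes grown with compound for 44 hours at 28 °C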
* hit, by the source's call.

What do the screens show for `CCc1ccc(N(CC)C(=O)c2ccc3c(Cl)c4c(nc3c2)CCC4)cc1`?
RAM network inh: 3; ABCB1 block: 1; WT yeast gro inh: 91*; ABCG2 inh: 10; Lmaj promast: 32

How did CS(=O)(=O)N(CC(=O)N/N=C/c1cc([N+](=O)[O-])ccc1Cl)c1ccccc1 do in these assays?
RAM network inh: 6; ABCB1 block: 2; WT yeast gro inh: 13; ABCG2 inh: 7; Lmaj promast: 13

How did O=C(NC1CC1)C1CCN(C2CCN(C(=O)Cc3ccc4c(c3)OCO4)CC2)CC1 do in these assays?
RAM network inh: -1; ABCB1 block: 0; WT yeast gro inh: -5; ABCG2 inh: 3; Lmaj promast: -2

Results for Oc1ccc(-c2nc3ccccn3c2NCc2ccco2)cc1 ?
RAM network inh: 2; ABCB1 block: 4; WT yeast gro inh: -7; ABCG2 inh: 43; Lmaj promast: 7

Results for COc1n[nH]c(C(=O)Nc2cc(Cl)ccc2Cl)c1[N+](=O)[O-] ?
RAM network inh: 2; ABCB1 block: 0; WT yeast gro inh: 33; ABCG2 inh: 1; Lmaj promast: 89*

What do the screens show for `O=C(CSc1nnc(-c2ccncc2)o1)NCc1ccccc1Cl`?
RAM network inh: 2; ABCB1 block: -2; WT yeast gro inh: -2; ABCG2 inh: 16; Lmaj promast: -2

How did O=C(CCc1ccccc1)NNC(=S)NC(=O)c1ccccc1 do in these assays?
RAM network inh: -1; ABCB1 block: 0; WT yeast gro inh: 42; ABCG2 inh: 2; Lmaj promast: 25

Results for O=C(CSCC(=O)OCn1nnc2ccccc2c1=O)Nc1ccc(Cl)cc1 ?
RAM network inh: 1; ABCB1 block: 0; WT yeast gro inh: 70*; ABCG2 inh: 1; Lmaj promast: -5

What do the screens show for `CCC(CC)N=C1NS(=O)(=O)c2cc([N+](=O)[O-])ccc21`?
RAM network inh: 2; ABCB1 block: 1; WT yeast gro inh: -1; ABCG2 inh: 2; Lmaj promast: 99*

Results for Oc1c(C(Nc2ccccn2)c2cccnc2)cc(Cl)c2cccnc12 (stereo not given) ?
RAM network inh: 1; ABCB1 block: -1; WT yeast gro inh: -25; ABCG2 inh: -10; Lmaj promast: 94*

Results for CC(C)CC(=O)NC(Nc1ccccc1F)C(Cl)(Cl)Cl (stereo not given) ?
RAM network inh: 1; ABCB1 block: 2; WT yeast gro inh: -3; ABCG2 inh: 16; Lmaj promast: 63*

What do the screens show for `NC(=O)NOCc1ccc(Cl)cc1Cl`?
RAM network inh: 3; ABCB1 block: 0; WT yeast gro inh: 7; ABCG2 inh: 0; Lmaj promast: 3

Results for COc1ccc(S(=O)(=O)N2CCCCCC2)cc1 ?
RAM network inh: 0; ABCB1 block: 0; WT yeast gro inh: 3; ABCG2 inh: 2; Lmaj promast: -4

How did Cc1nc([N+](=O)[O-])cn1Cc1cccc([N+](=O)[O-])c1 do in these assays?
RAM network inh: 0; ABCB1 block: 0; WT yeast gro inh: -12; ABCG2 inh: 2; Lmaj promast: -4

Results for CCN(CC)c1ccc(/C=N/NC(=O)c2cccc(S(=O)(=O)Nc3ccccc3OC)c2)c(O)c1 ?
RAM network inh: 5; ABCB1 block: -2; WT yeast gro inh: 39; ABCG2 inh: -22; Lmaj promast: 100*

How did C=CCNC(=O)c1onc(CCl)c1C(=O)OC do in these assays?
RAM network inh: -1; ABCB1 block: 1; WT yeast gro inh: -21; ABCG2 inh: 15; Lmaj promast: 101*

Results for CCOc1ccc2c(c1)C(=NNC(=O)c1ccncc1)c1cc(OCC)ccc1-2 ?
RAM network inh: 4; ABCB1 block: 0; WT yeast gro inh: -1; ABCG2 inh: 0; Lmaj promast: 100*
